# From PubChem
# Only some compounds are listed: those with a hit (about 2% of all), similar ones and a draw of the others.
# E-selectin induc: E-selectin induction on HUVECs; P16581; hit rate 0.37% among 260,000; activation, % at 7.58 µM; HUVEC E-selectin immunofluorescence imaging; normalized: neutral wells 0, TNF-alpha wells 100; AID 686992;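 active means mean E-selectin-positive cell signal at least 10% of the positive control, reached in at least 60% of replicates, without over 20% cell loss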
# Target sequence (P16581 whole entry, looked up): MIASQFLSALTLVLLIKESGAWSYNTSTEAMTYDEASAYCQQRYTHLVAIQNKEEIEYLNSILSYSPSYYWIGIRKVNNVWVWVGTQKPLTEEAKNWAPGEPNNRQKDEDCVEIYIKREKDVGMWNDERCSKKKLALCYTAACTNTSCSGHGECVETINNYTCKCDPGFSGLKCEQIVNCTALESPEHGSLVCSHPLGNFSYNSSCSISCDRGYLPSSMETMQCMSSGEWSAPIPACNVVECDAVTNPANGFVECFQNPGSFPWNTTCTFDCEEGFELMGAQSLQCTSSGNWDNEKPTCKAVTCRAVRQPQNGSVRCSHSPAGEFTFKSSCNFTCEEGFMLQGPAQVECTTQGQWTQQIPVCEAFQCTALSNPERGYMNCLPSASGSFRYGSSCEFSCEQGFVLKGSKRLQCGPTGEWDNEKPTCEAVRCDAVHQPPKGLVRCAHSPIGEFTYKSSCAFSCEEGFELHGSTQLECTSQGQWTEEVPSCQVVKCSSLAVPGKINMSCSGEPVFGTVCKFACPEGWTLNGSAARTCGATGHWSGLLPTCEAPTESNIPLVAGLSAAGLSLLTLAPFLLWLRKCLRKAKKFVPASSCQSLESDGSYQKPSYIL
#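 Test system – human umbilical vein endothelial cells (HUVEC), E-selectin induction · Input – 3,000 HUVEC seeded per well · Buffer or medium – EGM-2, gelatin · Compound dosing – single-point compound dose · Detection – immunofluorescence imaging · Measure – percent E-selectin-positive cells · Controls – TNF-alpha high, DMSO low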
# DENV2 CPE rescue: inhibitors of DENV2 cytopathic effect; DENV2-infected cells, cytopathic effect rescue, plate reader; CPE inhibition, % at 9.99 µM; hit rate 1.7% among 350,000; AID 651640; in the data active means CPE inhibition above about 20%, passing the limit was not always enough; tested in BHK-21 cells
# S100A4 inh HTS: S100A4-myosin IIA interaction inhibition; AID 652163; S100A4/TAMRA-MyoIIA peptide fluorescence polarization; hit rate 0.14% among 360,000; inhibition, % at 10.7 µM; P26447;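 active means mean inhibition of at least 70% across replicates, with every replicate also reaching that level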
#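 Test system: S100A4 monomer protein; Medium: HEPES pH 7.2 with CaCl2, KCl, NaCl, DTT, Triton; Probe or stimulus: TAMRA-labelled myosin IIA heavy-chain peptide probe, 5 nM; Doses: one dose per compound; Times: polarization read 5 min after assay mix addition, stable 5–60 min; Benchmarks: neutral control DMSO, positive control TFP.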
# XiGFP reactiv: reactivates the inactive X chromosome in mouse fibroblasts; XiGFP mouse fibroblasts, % GFP-positive cells imaging, 3 d; cells co-treated with 5-aza-dC sensitizer; scaled so ellipticine positive control = 100%; hit rate 0.055% among 360,000; AID 743238; activation, % at 7.58 µM;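 active means mean normalized replicate activation at least 10% and every replicate at or above 10%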
#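 assay system = SV40-immortalized XiGFP fibroblast cells, line 68-5-11 | buffer or medium = DMEM plus 5-aza-dC sensitizer | doses = single-point pinned compound dosing | times = 3-day compound exposure, then 15 min fixation at room temperature | benchmarks = positive control ellipticine, 6 µM final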
# Hits are given with their value; . = inactive; ? = inconclusive; / = not tested or not shown; ! = not confirmed by another sample.
SMILES,E-selectin induc,DENV2 CPE rescue,S100A4 inh HTS,XiGFP reactiv
C[C@H](CO)N1C[C@H](C)[C@@H](CN(C)S(=O)(=O)c2ccc(Cl)cc2)Oc2ccc(NS(=O)(=O)c3ccc(F)cc3)cc2CC1=O,59,?,/,.
CCC(C(=O)NCCCN1CCN(C)CC1)n1nc(C)c2sc3ccccc3c2c1=O (stereo not drawn),/,.,.,.
COCC(=O)N1CC(=O)N2[C@@H](CO)[C@@H](c3ccc(Br)cc3)[C@@H]2C1,.,29,.,.
O=S(=O)(c1cccc(F)c1)N1CC[C@H]2[C@H](CO)Nc3ccc(C#Cc4ccccc4F)cc3[C@H]21,.,.,.,.
COc1ccc(NC(=O)N2CC(=O)N3[C@@H](CO)[C@H](c4ccc(C#CCC5CCCC5)cc4)[C@@H]3C2)cc1,.,23,.,.
COc1cc(CN2CCNC(=O)C2CC(=O)NC2CCCCC2)cc(OC)c1 (stereo not drawn),/,.,.,.
CO[C@H]1CC[C@@H]2CCN(C)C(=O)CCCN(C)C(=O)c3cc(C#N)ccc3OC[C@H]1O2,.,.,.,.
C[C@H]1CN([C@@H](C)CO)C(=O)c2cc(NC(=O)Nc3ccc(F)cc3)ccc2O[C@H]1CN(C)Cc1ccccc1,.,24.5,.,.
O=C(Nc1cccc(C(=O)O)c1)/C(=C\c1ccco1)NC(=O)c1ccccc1,.,50,.,.
NS(=O)(=O)c1cccc(NC(=O)C2CC(=O)N(Cc3ccco3)C2)c1 (stereo not drawn),.,.,.,.
O=C1Nc2ccccc2C1Cc1ccccn1 (stereo not drawn),48,.,.,.
CC(C)NC(=O)N(C)C[C@@H]1Oc2ccc(NS(=O)(=O)c3cccs3)cc2CC(=O)N([C@@H](C)CO)C[C@H]1C,29,.,.,.
C[C@@H]1CN([C@@H](C)CO)C(=O)Cc2cc(NS(=O)(=O)c3cn(C)cn3)ccc2O[C@H]1CN(C)Cc1ccc(-c2ccccc2)cc1,.,26,.,.
COc1ccc(NC(=O)N(C)C[C@H]2Oc3c(NC(=O)c4nc5ccccc5s4)cccc3C(=O)N([C@@H](C)CO)C[C@@H]2C)cc1,.,.,.,.
O=C(Nc1ccccc1F)N1CC(=O)N2[C@H](CO)[C@@H](c3ccc(-c4ccccc4)cc3)[C@H]2C1,.,43.2,124.1,.
COC(=O)C[C@@H]1CC[C@@H]2[C@@H](COc3ccc(NC(=O)c4cccc(OC)c4)cc3C(=O)N2C)O1,.,.,.,.
CCC(=O)N1C[C@@H](O)COC[C@@H]2O[C@H](CC(=O)NCc3cc(F)cc(F)c3)CC[C@H]21,.,.,/,.
O=C(Nc1ccccc1)N1CCCCN2[C@H](C1)[C@@H](c1ccc(-c3ccccc3)cc1)[C@@H]2CO,.,.,.,.
CN(C)CCCN1c2ccccc2Sc2ccc3ccccc3c21,.,43,.,.
COc1ccc(S(=O)(=O)N(C)C[C@@H]2Oc3ccc(NC(=O)c4ccncc4)cc3C(=O)N([C@@H](C)CO)C[C@@H]2C)cc1,37,.,.,.
COc1ccc2c3c([nH]c2c1)[C@@H](CO)N(Cc1ccccc1)CC31CCN(CC2CC2)CC1,.,.,.,.
Cn1cnc(S(=O)(=O)N[C@@H]2C=C[C@H](CC(=O)Nc3ccc(-c4ccccc4)cc3)O[C@@H]2CO)c1,.,.,.,.
CCN(CC)C1CCN(C(=O)c2ccc(OC3CCN(C(=O)CCOC)CC3)cc2)C1 (stereo not drawn),/,.,.,.
CC1(c2ccccc2)NC(=O)N(CC(=O)Nc2ccc3c(c2)CCC3)C1=O (stereo not drawn),.,.,.,.
O=C(c1c[nH]c(C(=O)C(Cl)(Cl)Cl)c1)c1c(F)cccc1F,.,.,.,.
SMILES,E-selectin induc,DENV2 CPE rescue,S100A4 inh HTS,XiGFP reactiv
C[C@H](CO)N1C[C@H](C)[C@H](CN(C)CC2CCCCC2)OCCCC[C@H](C)Oc2ccc(NC(=O)C3CCCCC3)cc2C1=O,.,23,.,.
CN1c2ccc(-c3ccccc3)cc2[C@@H]2[C@@H](CCN2S(=O)(=O)c2ccccc2F)[C@H]1CO,.,.,.,.
O=C1c2cccc3c(O)ccc(c23)C(=O)N1Cc1ccco1,.,24.2,.,.
O=C(N[C@@H]1CC[C@@H](CCNS(=O)(=O)c2ccc(Cl)cc2)O[C@@H]1CO)c1cccc(F)c1,.,.,.,.
CCC(=O)N1[C@@H]2c3ccc(C4=CCCCC4)c(=O)n3C[C@H]1[C@H](CO)[C@H]2C(=O)N[C@H](C)c1ccccc1,.,92.7,.,.
Cc1ccc(S(=O)(=O)Nc2ccc3c(c2)CC(=O)N([C@H](C)CO)C[C@@H](C)[C@@H](CN(C)Cc2ccc(Oc4ccccc4)cc2)O3)cc1,.,38,.,.
COc1ccc(-c2sc(Nc3ccccc3)n[n+]2-c2ccc(F)cc2)cc1Br,/,?,.,.
CCC(=O)N1C[C@H](C)[C@@H](OC)CN(C)C(=O)c2ccc(NC(=O)NC(C)C)cc2OC[C@@H]1C,.,.,.,.
CC(C)(C)CNC(=O)c1cccc2c1C(=O)c1ccc(N3CCCC3)cc1S2(=O)=O,.,29,.,.
C[C@H](CO)N1C[C@H](C)[C@@H](CN(C)Cc2ccc3c(c2)OCO3)Oc2ccc(NC(=O)C3CC3)cc2CC1=O,.,.,.,.
Cc1ccc(S(=O)(=O)NCc2ccc3c(c2)cc(C)n3C)cc1,63,.,.,.
Cc1ccc(C)c(S(=O)(=O)Nc2nc(C)c(C(=O)Nc3ccccc3)s2)c1,.,.,.,.
CC(C)NC(=O)N(C)C[C@@H]1Oc2ccc(NS(=O)(=O)c3cccs3)cc2CC(=O)N([C@@H](C)CO)C[C@@H]1C,.,22,.,.
COc1cc(C2SCCS2)cc(Br)c1Oc1ncccc1[N+](=O)[O-],61,.,.,.
Cc1cccc(N2C(=O)/C(=C\c3ccc(C(=O)O)cc3)c3ccccc3C2=O)c1,.,.,.,.
Cc1ccc(S(=O)(=O)Nc2ccc3c(c2)CC(=O)N([C@H](C)CO)C[C@H](C)[C@@H](CN(C)S(=O)(=O)c2ccc(C)cc2)O3)cc1,.,66.9,.,.
CC1=C(C(=O)N(C(C)C)C(C)C)CC(CC(=O)NC2CCCCC2)C(=O)N1CCCN1CCCC1=O (stereo not drawn),.,.,.,.
Clc1ccccc1OCc1nc(-c2ccc(Br)o2)no1,.,.,.,.
CN1OC[C@@H]2CN(Cc3cc(Cl)cc(Cl)c3)[C@H](c3cccc(-c4ccc(C#N)cc4)c3)C[C@@H]21,.,24.1,.,.
COCCN(C(=O)Nc1ccccc1)C(C)c1cccnc1 (stereo not drawn),.,.,.,.
C=CCOc1cccc(C2C(C(=O)c3ccco3)=C(O)C(=O)N2Cc2cccnc2)c1 (stereo not drawn),33,.,.,.
NC(c1csc(Nc2ccc(C(=O)NCCO)cc2)n1)C1CCCCC1 (stereo not drawn),.,22,.,.
O=S(=O)(Nc1cccc(Oc2cnccn2)c1)c1ccc(F)cc1,40,.,.,.
CC(C)NC(=O)Nc1ccc2c(c1)C(=O)N([C@H](C)CO)C[C@@H](C)[C@H](CN(C)Cc1ccccc1)O2,.,42.8,.,.
